According to ChEMBL document CHEMBL4732089, “Novel σ antagonists designed for tumor therapy: Structure - activity relationships of aminoethyl substituted cyclohexanes” (Eur J Med Chem, 2021):
The source made the active and inactive calls. No cut-off for these calls is given here.

Columns and labels:
[1] = biological target: T1, Sigma intracellular receptor 2 (Rattus norvegicus, UniProt Q5U3Y7); experiment: Displacement of [3H]-di-o-tolylguanidine from sigma2 receptor in rat liver membrane incubated for 120 mins by liquid scintillation counting method relative to control; assay type: cell membranes
T1 sequence (Q5U3Y7 whole entry): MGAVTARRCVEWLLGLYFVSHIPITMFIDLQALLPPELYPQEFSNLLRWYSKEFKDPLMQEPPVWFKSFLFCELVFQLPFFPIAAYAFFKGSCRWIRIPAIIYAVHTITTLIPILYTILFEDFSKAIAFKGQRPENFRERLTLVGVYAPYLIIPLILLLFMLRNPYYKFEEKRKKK
In short: (§1)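 Competitive binding with [3H]di-o-tolylguanidine on rat liver membranes. Single-concentration values are % inhibition of radioligand binding at 1 µM test compound. Ki values are n = 3 (±SEM), except low-affinity compounds, which were measured once.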

[2] = biological target: Sigma non-opioid intracellular receptor 1 (Cavia porcellus, UniProt Q60492); experiment: Displacement of [3H]-pentazocine from sigma1 receptor in guinea pig brain membrane incubated for 120 mins by liquid scintillation counting method; assay type: cell membranes
Sequence of Sigma non-opioid intracellular receptor 1 (Q60492 whole entry): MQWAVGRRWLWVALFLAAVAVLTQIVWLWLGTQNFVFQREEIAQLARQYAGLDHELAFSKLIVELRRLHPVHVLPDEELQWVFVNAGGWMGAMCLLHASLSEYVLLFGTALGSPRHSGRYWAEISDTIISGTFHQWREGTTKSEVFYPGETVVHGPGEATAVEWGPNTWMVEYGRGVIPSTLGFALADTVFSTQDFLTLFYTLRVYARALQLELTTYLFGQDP

Sus scrofa = organism: Sus scrofa; experiment: Displacement of [3H]-MK-801 from NMDA receptor PCP binding site in pig brain cortex at 1 uM incubated for 150 mins by liquid scintillation counting method relative to control; assay type: tissue-based
[3] = biological target: T2, Sigma intracellular receptor 2 (Rattus norvegicus) (UniProt Q5U3Y7); experiment: Displacement of [3H]-di-o-tolylguanidine from sigma2 receptor in rat liver membrane at 1 uM incubated for 120 mins by liquid scintillation counting method relative to control; assay type: cell membranes; in short: as §1
T2 sequence (whole entry): T1 sequence (Q5U3Y7 whole entry)

[4] = biological target: Sigma non-opioid intracellular receptor 1 (Rattus norvegicus) (UniProt Q9R0C9); experiment: Antagonist activity at sigma1 receptor in rat PC12 cells assessed as reduction in opipramol activity by measuring increase in Ca2+-influx at 10 nM measured after 30 mins in presence of KCl by Fura2AM dye based fluorescence microscopic analysis relative to control; assay type: cell-based; parameters: scale not given: the % may be the effect or the level left
Sequence of Sigma non-opioid intracellular receptor 1 (Rattus norvegicus) (Q9R0C9 whole entry, the tested form may be a part): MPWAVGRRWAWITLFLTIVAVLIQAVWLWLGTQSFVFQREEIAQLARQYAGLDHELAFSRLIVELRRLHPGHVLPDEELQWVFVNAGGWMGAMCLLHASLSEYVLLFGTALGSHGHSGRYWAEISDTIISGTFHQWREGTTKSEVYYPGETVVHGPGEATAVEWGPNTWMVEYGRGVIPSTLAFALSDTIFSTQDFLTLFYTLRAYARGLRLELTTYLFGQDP
In short: (§2)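 Single PC12 cells loaded with 0.5 µM fura-2-AM plus 0.01% Pluronic F-127, 30 min, 37 °C, in HEPES saline pH 7.4 (138 mM NaCl, 6 mM KCl, 2 mM CaCl2). Cells were then washed 30 min and perfused. Test compounds were at 10 nM, and Ca2+ influx was triggered with KCl. Excitation was at 340/380 nm and emission at 510 nm. The F340/F380 ratio was calibrated with KD 224 nM. 10–20 cells per slide, ≥5 independent experiments.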

[5] = biological target: Sigma non-opioid intracellular receptor 1 (Rattus norvegicus) (UniProt Q9R0C9); experiment: Agonist activity at sigma1 receptor in rat PC12 cells assessed as reduction in KCl-induced Ca2+ influx at 10 nM measured after 30 mins by Fura2AM dye based fluorescence microscopic analysis; assay type: cell-based; settings: PC-12; in short: as §2
DU-145 = experiment: Antiproliferative activity against human DU145 cells assessed as reduction in cell viability at 10 uM incubated for 72 hrs by SRB assay; assay type: functional, cell-based
In short: (§3)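 Cells from ATCC were grown in RPMI 1640 with 10% FBS, glutamine and penicillin-streptomycin. Seeding was 1×10^3 (lung) or 2×10^3 (prostate) cells/well. After 24 h, compounds were added at 10 µM for 72 h. Cells were fixed with 10% TCA and stained with sulforhodamine B for 30 min. Dye was solubilized in Tris base and OD read at 510 nm. Results are expressed as % of DMSO-treated cells.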

[6] = Selectivity for sigma1 receptor in guinea pig brain membrane over sigma2 receptor in rat liver membrane; assay type: cell membranes
[7] = n-octanol/aqueous buffer distribution coefficient, log D of compound at pH 7.4 by LC-MS analysis; assay type: physicochemical
In short: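 Micro shake-flask method using 20 mM MOPS buffer pH 7.4 and n-octanol, mutually pre-saturated for 24 h. DMSO was kept below 1%. Three buffer:octanol volume ratios (1:1, 1:2, 2:1) were each run three times (n = 9). Tubes were vortexed 2 min and centrifuged 10 min at 20 °C. The aqueous layer was quantified by LC-MS against a matrix-matched calibration, and logD calculated from that concentration.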

[8] = Metabolic stability in mouse liver microsomes assessed as parent compound remaining measured after 90 mins in presence of NADPH
[9] = Drug metabolism in mouse liver microsomes assessed as metabolite 4-((1S,3R)-3-(2-(benzylamino)ethyl)cyclohexyl)benzene-1,2-diol formation measured after 90 mins in presence of NADPH by LC-MS analysis; assay type: ADME, Microsome; settings: 1.5 h
In short: (§4)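 Incubation with mouse liver microsomes and NADPH for 90 min at 37 °C. Metabolites were identified by LC-MS with collision-induced dissociation.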

[10] = Drug metabolism in mouse liver microsomes assessed as metabolite 2-((1R,3S)-3-phenylcyclohexyl)ethanamine formation measured after 90 mins in presence of NADPH by LC-MS analysis; assay type: ADME, Microsome; settings: 1.5 h; in short: as §4
NCI-H441 = experiment: Antiproliferative activity against human NCI-H441 cells assessed as reduction in cell viability at 10 uM incubated for 72 hrs by SRB assay; assay type: functional, cell-based; in short: as §3
NCI-H522 = experiment: Antiproliferative activity against human NCI-H522 cells assessed as reduction in cell viability at 10 uM incubated for 72 hrs by SRB assay; assay type: functional, cell-based; in short: as §3
CWR22R = experiment: Antiproliferative activity against human 22Rv1 cells assessed as reduction in cell viability at 10 uM incubated for 72 hrs by SRB assay; assay type: functional, cell-based; in short: as §3
PC-3 = experiment: Antiproliferative activity against human PC-3 cells assessed as reduction in cell viability at 10 uM incubated for 72 hrs by SRB assay; assay type: functional, cell-based
In short: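 PC3 prostate cancer cells grown adherent in RPMI 1640 with 2% glutamine, 10% FBS and 1% penicillin-streptomycin. Seeded at 2 × 10^3 cells/well; compound added at 10 µM 24 h later for 72 h. Cells fixed in 10% TCA, stained with sulforhodamine B 30 min, washed with 1% acetic acid, dye solubilised in Tris base, OD read at 510 nm; viability given as % of DMSO-treated cells.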

NCI-H358 = experiment: Antiproliferative activity against human NCI-H358 cells assessed as reduction in cell viability at 10 uM incubated for 72 hrs by SRB assay; assay type: functional, cell-based; in short: as §3

Row | SMILES | Ki [1] [nM] | Ki [2] [nM] | inhibition (Sus scrofa) [%] | Activity (DU-145) | other results
1 | c1ccc(CNCC[C@@H]2CCC[C@H](c3ccccc3)C2)cc1 (relative stereo) [listing 1 of 2 here] | 130 | 1.8 | – | – | –
2 | NCC[C@@H]1CCC[C@H](c2ccccc2)C1 | – | 167 | 11 | – | inhibition [3]: 38%
3 | c1ccc(CCCCNCCC2CCCC(c3ccccc3)C2)cc1 (mixture of isomers) | 93 | 3 | 11 | – | –
4 | NCC[C@@H]1CCC[C@@H](c2ccccc2)C1 | – | 43 | 15 | – | inhibition [3]: 43%
5 | c1ccc(CNCC[C@@H]2CCC[C@@H](c3ccccc3)C2)cc1 (relative stereo) [listing 1 of 2 here] | – | – | 31 | – | Activity ([4]; PC-12, filed as antagonist): 100%; Activity [5]: inactive
6 | c1ccc([C@H]2CCC[C@@H](CCN3CCCC3)C2)cc1 (relative stereo) | 61 | 3.6 | 36 | – | –
7 | c1ccc([C@H]2CCC[C@@H](CCN3CCN(c4ccccc4)CC3)C2)cc1 (relative stereo) | 118 | 16 | 0 | inactive | –
8 | NCC[C@H]1CCC[C@H](c2ccccc2)C1 | – | 603 | 31 | – | inhibition [3]: 60%
9 | c1ccc(CNCC[C@@H]2CCC[C@H](c3ccccc3)C2)cc1 [listing 1 of 2 here] | – | – | – | Active | –
10 | c1ccc(CNCC[C@@H]2CCC[C@@H](c3ccccc3)C2)cc1 [listing 2 of 2 here] | – | – | – | inactive | Selectivity ratio [6]: 35
11 | CN(C)CC[C@H]1CCC[C@@H](c2ccccc2)C1 | 156 | 10 | – | – | –
12 | CN(C)CCC1CCCC(c2ccccc2)C1 (mixture of isomers) | 115 | 4.2 | 25 | – | –
13 | c1ccc(CNCC[C@@H]2CCC[C@H](c3ccccc3)C2)cc1 (relative stereo) [listing 2 of 2 here] | – | – | 11 | Active | Activity (NCI-H441): Active; Activity (NCI-H522): Active; Activity (CWR22R): Active; Activity ([4]; PC-12): inactive; Activity [5]: inactive; Activity (PC-3): Active; Activity (NCI-H358): Active
14 | CCCN(CCC)CCc1ccc(OC)c(OCCc2ccccc2)c1 | – | – | – | – | Activity (PC-3): Active
15 | NCC[C@H]1CCC[C@@H](c2ccccc2)C1 | – | 138 | 14 | – | inhibition [3]: 24%
16 | c1ccc(CNCC[C@@H]2CCC[C@@H](c3ccccc3)C2)cc1 (relative stereo) [listing 2 of 2 here] | 268 | 2.4 | – | – | –

More lines, main results first:

Row | Ki [1] [nM] | Ki [2] [nM] | inhibition (Sus scrofa) [%] | SMILES | Activity (DU-145) | other results
17 | 57 | 1.8 | – | c1ccc(CNCC[C@@H]2CCC[C@@H](c3ccccc3)C2)cc1 [listing 1 of 2 here] | – | –
18 | 47 | 1.3 | – | c1ccc(CNCC[C@H]2CCC[C@@H](c3ccccc3)C2)cc1 | Active | Selectivity ratio [6]: 35
19 | 144 | 13 | 0 | c1ccc([C@H]2CCC[C@H](CCN3CCN(c4ccccc4)CC3)C2)cc1 (relative stereo) | inactive | –
20 | 76 | 14 | – | CN(C)CC[C@@H]1CCC[C@H](c2ccccc2)C1 | – | –
21 | 49 | 0.61 | – | c1ccc(CNCC[C@@H]2CCC[C@H](c3ccccc3)C2)cc1 [listing 2 of 2 here] | – | logD [7]: 3.23; remaining at 1.5 h [8]: 43%; Drug metabolism [9]: Metabolite_Detected; Drug metabolism [10]: Metabolite_Detected
22 | 46 | 1.4 | – | c1ccc(CNCC[C@H]2CCC[C@H](c3ccccc3)C2)cc1 | inactive | logD [7]: 3.34; Selectivity ratio [6]: 35
23 | 33 | 2 | 28 | c1ccc([C@@H]2CCC[C@@H](CCN3CCCC3)C2)cc1 (relative stereo) | – | Activity ([4]; PC-12, filed as antagonist): 100%; Activity [5]: inactive
